According to paper PMC7106177 (International Immunopharmacology, 2004):
≈ marks a conversion by molar mass, not a printed value.

Key:
Type in all cases: cell-based, human
[1] = system: eotaxin 1 mRNA in HFL-1 cells; assay: RT-PCR analysis of eotaxin 1 mRNA expression; settings: TNF-α plus IL-4-stimulated HFL-1
[2] = system: IL-8 production in HFL-1 cells; assay: IL-8 production by TNF-α-stimulated HFL-1 cells; settings: for IL-8 production reduced to (% of stimulated control): 1000 μg/ml, P<0.001; for IL-8 production reduced to (% of stimulated control) / concentration at which significant inhibition of IL-8 production was observed: TNF-α 24 h; for concentration at which significant inhibition of IL-8 production was observed: P<0.01
How it was run: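 HFL-1 fetal lung fibroblasts are grown in Ham's F-12 with 15% heat-inactivated FBS on collagen, then seeded at 5×10^4 cells/well and adhered overnight. Test compound is added in 1% FBS medium, with vehicle controls, followed by TNF-α 10 ng/ml for 24 h at 37 °C. Supernatant IL-8 is measured by sandwich ELISA, at least in duplicate. Data are mean±S.D. of three experiments, analysed by Student's t-test, with IC50 calculated from the ELISA data.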

HFL-1 cells = assay: cytotoxicity by LDH assay; settings: calculated from LDH assay data; for CC30 (cytotoxicity), IL-8 condition: HFL-1, TNF-α stimuli for 24 h; for CC30 (cytotoxicity), eotaxin 1 condition: HFL-1, TNF-α/IL-4 stimuli for 48 h
How it was run: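 LDH leakage is measured in supernatants from the same HFL-1 cultures under both stimulation conditions: TNF-α 10 ng/ml for 24 h, or TNF-α plus IL-4 20 U/ml for 48 h. Test compound is in 1% FBS medium, and final EtOH or DMSO is mostly below 0.1%. LDH is read with a commercial LDH cytotoxicity kit.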

[3] = system: eotaxin 1 production in HFL-1 cells; assay: eotaxin 1 production by TNF-α plus IL-4-stimulated HFL-1 cells; settings: HFL-1, TNF-α/IL-4 stimuli for 48 h; calculated from ELISA data
How it was run: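 Collagen-plated HFL-1 cells are seeded at 5×10^4/well and adhered overnight. Test compound in 1% FBS medium, or vehicle, is added, and the cells are then stimulated with TNF-α 10 ng/ml plus IL-4 20 U/ml for 48 h at 37 °C. Eotaxin 1 in the supernatant is quantified by sandwich ELISA, with samples at least in duplicate. Values are mean±S.D. of three independent experiments, compared by t-test, and IC50 is derived from the ELISA data.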

IL-8 mRNA in HFL-1 cells = assay: RT-PCR analysis of IL-8 mRNA expression; settings: TNF-α-stimulated HFL-1

Row | SMILES | effect on eotaxin 1 mRNA expression [1] | IL-8 production reduced to (% of stimulated control) [2] [%] | IL-8 IC50 ([2]; HFL-1, TNF-α stimuli for 24 h, calculated from ELISA data) [µg/mL] | concentration at which significant inhibition of IL-8 production was observed [2] | CC30 (cytotoxicity), IL-8 condition (HFL-1 cells) [µg/mL] | CC30 (cytotoxicity), eotaxin 1 condition (HFL-1 cells) [µg/mL] | Eotaxin 1 IC50 [3] [µg/mL] | doses needed to inhibit IL-8 and eotaxin 1 production ([2]; IL-8 and eotaxin 1 production, HFL-1) [mg/mL] | effect on IL-8 mRNA expression (IL-8 mRNA in HFL-1 cells)
1 | CC1(C)[C@@H](O[C@H]2O[C@H](C(=O)O)[C@@H](O)[C@H](O)[C@H]2O[C@@H]2O[C@H](C(=O)O)[C@@H](O)[C@H](O)[C@H]2O)CC[C@]2(C)[C@H]3C(=O)C=C4[C@@H]5C[C@@](C)(C(=O)O)CC[C@]5(C)CC[C@@]4(C)[C@]3(C)CC[C@@H]12 [18β-GL, glycyrrhizin] | did not inhibit it at the same doses | 25 | 370 | more than 300 μg/ml | >1000 | >1000 | >300 |  | 
2 | CC1(C)[C@@H](O[C@H]2O[C@H](C(=O)O)[C@@H](O)[C@H](O)[C@H]2O[C@@H]2O[C@H](C(=O)O)[C@@H](O)[C@H](O)[C@H]2O)CC[C@]2(C)[C@H]3C(=O)C=C4[C@@H]5C[C@@](C)(C(=O)O)CC[C@]5(C)CC[C@@]4(C)[C@]3(C)CC[C@@H]12 [GL, Glycyrrhizin] |  |  |  |  |  |  |  | ~1 | 
3 | CC1(C)[C@@H](O[C@H]2O[C@H](C(=O)O)[C@@H](O)[C@H](O)[C@H]2O[C@@H]2O[C@H](C(=O)O)[C@@H](O)[C@H](O)[C@H]2O)CC[C@]2(C)[C@H]3C(=O)C=C4[C@@H]5C[C@@](C)(C(=O)O)CC[C@]5(C)CC[C@@]4(C)[C@]3(C)CC[C@@H]12 [18α-GL, glycyrrhizin] |  | 25 |  | more than 300 μg/ml | 330 (≈ 401 µM) | >1000 | 25 |  | did not indicate significant effect
